These results are taken from ChEMBL document CHEMBL2046333, “Antiprotozoal and antimicrobial compounds from the plant pathogen Septoria pistaciarum” (J Nat Prod, 2012).

Converted amounts (≈) assume the structure as drawn. The source made the active and inactive calls. No cut-off for these calls is given here. Some results are limits rather than exact numbers.

Series [1] concerns Plasmodium falciparum. Nature of the series: Antimalarial activity against chloroquine-sensitive Plasmodium falciparum D6 infected in RBC assessed as parasite LDH activity after 72 hrs. Format: functional, organism-based. The conditions noted are these: D6, 72 h.
Series [2] in a line: Selectivity index, ratio of IC50 for african green monkey Vero cells to IC50 for chloroquine-resistant Plasmodium falciparum W2. Type of series: toxicity, cell-based. The settings on record: read-out: Ratio IC50. The gist of the method:
(§1)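 Selectivity index is the IC50 for Vero-cell cytotoxicity (Neutral Red viability) divided by the IC50 against P. falciparum D6 or W2 (from dose-response curves).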

Series [3] can be described thus: Selectivity index, ratio of IC50 for african green monkey Vero cells to IC50 for chloroquine-sensitive Plasmodium falciparum D6. Format: toxicity, cell-based. The settings on record: read-out: Ratio IC50. The method in brief: as §1
Series [4] concerns Plasmodium falciparum. Nature of the series: Antimalarial activity against chloroquine-resistant Plasmodium falciparum W2 infected in RBC assessed as parasite LDH activity after 72 hrs. Format: functional, organism-based. The settings on record: W2, 72 h.
In the next series the test system is Vero. Nature of the series: Cytotoxicity against african green monkey Vero cells. Type of series: cell-based, Chlorocebus sabaeus. The method in brief:
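Mammalian cells (Vero, LLC-PK11, SK-MEL, KB, BT-549, SK-OV-3) exposed to compound; viable cells counted by Neutral Red dye uptake; IC50 taken from dose-response curves.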

In a further series the test system is SK-OV-3. The experiment in a line: Cytotoxicity against human SKOV3 cells assessed as viable cells by neutral red dye method. Type of series: functional, cell-based.
The subject of a further series is BT-549. Nature of the series: Cytotoxicity against human BT549 cells assessed as viable cells by neutral red dye method. Type of series: functional, cell-based.
In the next series the test system is SK-MEL. Nature of the series: Cytotoxicity against human SK-MEL cells assessed as viable cells by neutral red dye method. Type of series: functional, cell-based.
The subject of the next series is KB. Nature of the series: Cytotoxicity against human KB cells assessed as viable cells by neutral red dye method. Format: functional, cell-based.
A further series relates to Leishmania donovani. Nature of the series: Antileishmanial activity against Leishmania donovani promastigotes. Type of series: functional, organism-based. The gist of the method: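 Compounds were tested in vitro on cultured L. donovani promastigotes, with pentamidine and amphotericin B as standard controls. IC50 and IC90 (50% and 90% growth inhibition) were computed from growth-inhibition curves.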

Series [5] in a line: Cytotoxicity against pig LLC-PK11 cells assessed as viable cells by neutral red dye method. Type of series: cell-based. The settings on record: Sus scrofa.
Series [6] deals with Agrostis stolonifera. Nature of the series: Phytotoxic activity against Agrostis stolonifera at 1.73 mM. Type of series: functional, organism-based. The method in brief: (§2)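 Compound (1 mg) dissolved in 100 μL acetone; 20 μL spotted on filter paper, air-dried 30 min. Paper placed in well, 200 μL water added. Bentgrass (Agrostis stolonifera) or lettuce (Lactuca sativa cv. L., Iceberg) seeds used. Solvent controls treated identically. Growth scored visually from 0 (no effect) to 5 (no growth).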

Series [7] deals with Lactuca sativa. Nature of the series: Phytotoxic activity against Lactuca sativa cv. L. at 1.73 mM. Type of series: functional, organism-based. The gist of the method:
as §2

Another series has as its system Cryptococcus neoformans. Nature of the series: Antifungal activity against Cryptococcus neoformans ATCC 90113 by broth dilution method. Format: functional, organism-based. The gist of the method: (§3)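 Broth dilution run as a modified CLSI susceptibility method. Amphotericin B was included as the antifungal drug control in each assay.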
(In general: Dilution methods test growth across graded concentrations, often in twofold steps.)

A further series relates to Candida albicans. Nature of the series: Antifungal activity against Candida albicans ATCC 90028 by broth dilution method. Type of series: functional, organism-based. The gist of the method: as §3
For another series, the system named is Pichia kudriavzevii. Nature of the series: Antifungal activity against Candida krusei ATCC 6258 by broth dilution method. Format: functional, organism-based. The gist of the method:
as §3

A further series concerns Nakaseomyces glabratus. The experiment in a line: Antifungal activity against Candida glabrata ATCC 90030 by broth dilution method. Format: functional, organism-based. The gist of the method: as §3
The subject of the next series is Aspergillus fumigatus. Nature of the series: Antifungal activity against Aspergillus fumigatus ATCC 90906 by broth dilution method. Format: functional, organism-based. The gist of the method: as §3
For series [8], the system named is Agrostis stolonifera. Nature of the series: Phytotoxic activity against Agrostis stolonifera at 1.62 mM. Format: functional, organism-based. The gist of the method:
as §2

Series [9] concerns Lactuca sativa. Nature of the series: Phytotoxic activity against Lactuca sativa cv. L. at 1.62 mM. Format: functional, organism-based. The method in brief:
as §2

In series [10] the test system is Lactuca sativa. Nature of the series: Phytotoxic activity against Lactuca sativa cv. L. at 1.87 mM. Type of series: functional, organism-based. The method in brief: (§4)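 Seeds were bentgrass (Agrostis stolonifera) and lettuce (cv. Iceberg), in multiwell plates. Compound was dissolved at 1 mg per 100 μL acetone, and a 20 μL aliquot was dried onto filter paper for 30 min under airflow. Water was then added. Acetone solvent controls were handled identically. Growth was scored visually from 0 (no effect) to 5 (no growth).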

Series [11] has as its system Staphylococcus aureus. Nature of the series: Antimicrobial activity against methicillin-resistant Staphylococcus aureus ATCC 33591 by CLSI M7-A5 method. Format: functional.
Series [12] deals with Staphylococcus aureus. Nature of the series: Antimicrobial activity against methicillin-sensitive Staphylococcus aureus ATCC 29213 by CLSI M7-A5 method. Format: functional.
In series [13] the test system is Agrostis stolonifera. The experiment in a line: Phytotoxic activity against Agrostis stolonifera at 1.87 mM. Format: functional, organism-based. The method in brief: as §4
Setting [14] is: Chlorocebus sabaeus, Vero, read-out: IC50.

Regarding `CC[C@@H](C)[C@H]1O[C@@H](c2c(OC)c(-c3ccccc3)c[n+]([O-])c2OC)[C@H](C)C[C@@H]1C`, the half-maximal inhibitory concentration (IC50) (in general, the point on the concentration scale where inhibition reaches its midpoint) is 6760 nM with Plasmodium falciparum [1], 6510 nM with Plasmodium falciparum [4] and “Non-toxic” with Vero (vero). In addition, the selectivity ratio in [2] was greater than 1.2; in series [3] it was greater than 1.1.
Regarding `COc1c(C[C@@H](C)OC(C)=O)c2c3c(C[C@@H](C)O)c(OC)c(=O)c4c(O)cc5c(c6c(cc(O)c(c1=O)c62)OCO5)c43`, the 50% inhibitory concentration (IC50) with Plasmodium falciparum [1] was found to be 2780 nM; in the series on SK-OV-3 it was 4 µM; in the series on BT-549, 8.6 µM; in the series on SK-MEL, 3.8 µM; in the series with Plasmodium falciparum [4] it was 3120 nM; in the series with KB, 8.5 µM. Also, the 50% inhibitory concentration (IC50) in the series with Leishmania donovani is 1700 nM; with Vero (setting [14]), 5.21 µM; in series [5] it was 10.1 µM. For the same compound, the selectivity ratio amounted to 1.7 in [2] and 1.9 in [3]. The outcome in the series with Agrostis stolonifera [6] and in the series with Lactuca sativa [7] was Active.
Regarding `CC[C@@H](C)[C@H]1O[C@@H](c2c(O)c(-c3ccccc3)cn(O)c2=O)[C@H](C)C[C@@H]1C` [SEPTORIAMYCIN A], the outcome in the series on Cryptococcus neoformans, in the series on Candida albicans, in the series with Pichia kudriavzevii, in the series on Nakaseomyces glabratus and in the series on Aspergillus fumigatus was Active. For the same compound, half-maximal inhibition in the series with Leishmania donovani (IC50) required 110 nM. In addition, the IC90 (in general, the concentration needed for an effect of 90%) in the series with Leishmania donovani is 290 nM.
Consider `COc1c(C[C@@H](C)OC(C)=O)c2c3c(C[C@@H](C)OC(C)=O)c(OC)c(=O)c4c(O)cc5c(c6c(cc(O)c(c1=O)c62)OCO5)c43`, for which the IC50 in the series with Plasmodium falciparum [1] worked out at 2750 nM; in the series with SK-OV-3, 4.8 µM; in the series on BT-549, 8.7 µM; in the series with SK-MEL, 4.9 µM; with Plasmodium falciparum [4], 1940 nM; in the series with KB, 8.7 µM. The half-inhibitory concentration (IC50) stood at 3100 nM in the series with Leishmania donovani, 4.53 µM with Vero (setting [14]) and 9.4 µM in series [5]. In addition, the selectivity ratio in [2] is 2.3; in series [3], 1.6. The outcome in the series with Agrostis stolonifera [8] and with Lactuca sativa [9] was Active. In the series with Leishmania donovani, the IC90 was 9700 nM.
On to `COc1c(C[C@@H](C)O)c2c3c(C[C@@H](C)O)c(OC)c(=O)c4c(O)cc5c(c6c(cc(O)c(c1=O)c62)OCO5)c43`, for which the 50% inhibitory concentration (IC50) in the series on Plasmodium falciparum [1] was 1080 nM; with SK-OV-3, 3.7 µM; in the series with BT-549 it was 10.8 µM; with SK-MEL, 3.6 µM; in the series on Plasmodium falciparum [4], 1620 nM; in the series with KB it was 7.1 µM. Moreover, the IC50 was determined as 1140 nM in the series with Leishmania donovani, 5.24 µM in the series with Vero (setting [14]) and 3.9 µM in series [5]. Also, the selectivity ratio turned out to be 3.2 in series [2] and 4.8 in [3]. Moreover, the result in the series on Lactuca sativa [10] and with Agrostis stolonifera [13] was Active. Also, the MIC (in general, the lowest concentration found to suppress growth) in the series with Staphylococcus aureus [11] was 9.4 µM (≈ 5.02 µg/mL); against Staphylococcus aureus [12], 4.7 µM (≈ 2.51 µg/mL). For the same compound, it took 2810 nM to reach the 90% level with Leishmania donovani (IC90).
With `CCN(CC)CCCC(C)Nc1ccnc2cc(Cl)ccc12` (configuration not stated) [CHLOROQUINE], in the series with Vero (vero), the IC50 entry is “Non-toxic”.
`C[C@@H]1CC[C@H]2[C@@H](C)C(=O)O[C@@H]3O[C@@]4(C)CC[C@@H]1[C@]32OO4` [ARTEMISININ]: the results for the half-inhibitory concentration (IC50) in the series on Plasmodium falciparum [1] and in the series on Vero (vero) were 20 nM and “Non-toxic”, respectively.
In the series on Leishmania donovani, `C[C@@H]1[C@H](O)[C@@H](C)/C=C/C=C/C=C/C=C/C=C/C=C/C=C/[C@H](O[C@@H]2O[C@H](C)[C@@H](O)[C@H](N)[C@@H]2O)C[C@@H]2O[C@](O)(C[C@@H](O)C[C@@H](O)[C@H](O)CC[C@@H](O)C[C@@H](O)CC(=O)O[C@H]1C)C[C@H](O)[C@H]2C(=O)O` [AMPHOTERICIN B] showed an IC50 of 180 nM and an IC90 of 380 nM.
`N=C(N)c1ccc(OCCCCCOc2ccc(C(=N)N)cc2)cc1` [PENTAMIDINE]: in the series with Leishmania donovani, it took 2900 nM to reach half-maximal inhibition (IC50) and the 90% effect concentration (IC90) was 5580 nM.
